Data as given in ChEMBL document CHEMBL4007401, “Lynamicin D an antimicrobial natural product affects splicing by inducing the expression of SR protein kinase 1” (2017).
The source made the active and inactive calls. The rule behind the calls is not given here.

Experiments:
HeLa [1] = assay: Modulation of SRPK1 pre-mRNA splicing in human HeLa cells assessed as effect on intracellular localization of SRPK1 at 30 uM after 24 hrs by DAPI staining based immunofluorescence microscopic method; format: cell-based
HeLa [2] = assay: Modulation of alternative splicing of SRp20 exons […] pre-mRNA (unknown origin) expressed in human HeLa cells assessed as inclusion of exon-4 up to 20 uM after 24 hrs by ethidium bromide staining based agarose gel electrophoresis method; format: cell-based
How it was run: (§1)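 HeLa (2 x 10exp4) transfected with 0.5 µg pSMN2 (exons 6-8) or pSRp20 (exons 3-5), or 1 µg pSVIRB (rat insulin exons 1-3). After 4 h, medium replaced with lynamicin D (0-20 µM; results cite 10, 20, 30 µM) or DMSO. RNA at 24 h, 1 µg RT, 30 PCR cycles, annealing 60 °C (SRp20 55 °C). Agarose gels; upper/lower band ratio. Means ±SE, n=3.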

HeLa [3] = assay: Modulation of SRPK1 pre-mRNA splicing in human HeLa cells assessed as increase in SRPK1 pre-mRNA level at 10 to 30 uM after 24 hrs by RT-PCR method relative to control; format: cell-based
How it was run: (§2)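 Total RNA from cells treated 24 h or control taken with TRIZOL. 1 µg reverse transcribed with random hexamers. SRPK1 amplified 27 cycles (95 °C 40 s, 66 °C 40 s, 72 °C 60 s); actin reference annealed at 60 °C. Products on 1% agarose, ethidium bromide. SRPK1/actin ratio by densitometry.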

HeLa [4] = assay: Modulation of constitutive splicing of rat insulin exons 1 to 3 pre-mRNA expressed in human HeLa cells assessed as retention of introns up to 20 uM after 24 hrs by ethidium bromide staining based agarose gel electrophoresis method
HeLa [5] = assay: Modulation of alternative splicing of SMN2 exons 6 to 8 pre-mRNA (unknown origin) expressed in human HeLa cells assessed as inclusion of exon-7 up to 20 uM after 24 hrs by ethidium bromide staining based agarose gel electrophoresis method; format: cell-based; how it was run: as §1
HeLa [6] = assay: Cytotoxicity against human HeLa cells assessed as cell viability at 30 uM after 48 hrs by MTT assay relative to control; format: functional; conditions: read-out: Activity
How it was run: (§3)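 Cells seeded at 10^4 per well, exposed 24 h later to lynamicin D (0-20 µM in methods; 30 µM stated in results) for 48 h. Then 4 h with 0.5 mg/ml MTT, crystals dissolved in 10% SDS in 0.01 N HCl, A570 read. Blanked against DMSO; medium-only cells = 100% viability. Means ±SE, three independent experiments.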

[7] = biological target: SRSF protein kinase 1 (Homo sapiens) (UniProt Q96SB4); assay: Inhibition of GST-tagged SRPK1 (unknown origin) at 5 to 30 uM using GST-LBRNt (62 to 92 residues) as substrate by SDS-PAGE based autoradiography
How it was run: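 Radioactive kinase reaction, 25 µL: 12 mM Hepes pH 7.5, 10 mM MgCl2, 25 µM ATP, 0.5 µg recombinant GST-SRPK1, 1 µg GST-LBRNt(62-92) (LBR N-terminal RS-containing fragment) as substrate. Lynamicin D 0-30 µM or SRPIN340 5 µM. Products run on 12% SDS-PAGE, Coomassie-stained and autoradiographed; incorporation measured by excising bands and scintillation counting.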

A549 [8] = assay: Modulation of SRPK1 pre-mRNA splicing in human A549 cells assessed as increase in SRPK1 protein level at 10 to 30 uM after 24 hrs by Western blot method relative to control; format: cell-based
How it was run: (§4)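 Lysis in 1% Triton X-100, 20 mM Hepes-KOH pH 7.5, 150 mM NaCl, 1 mM PMSF, 30 min on ice, needle-sheared, spun 13,000 g 15 min. Equal protein on 10% SDS-PAGE. Endogenous SRPK1 probed with mouse monoclonal anti-SRPK1, GAPDH as loading control, AP secondary with BCIP/NBT; SRPK1/GAPDH by densitometry.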

A549 [9] = assay: Modulation of SRPK1 pre-mRNA splicing in human A549 cells assessed as increase in SRPK1 pre-mRNA level at 10 to 30 uM after 24 hrs by RT-PCR method relative to control; format: cell-based; how it was run: as §2
Homo sapiens [10] = organism: Homo sapiens; assay: Modulation of SRPK1 pre-mRNA splicing in human T98G cells assessed as increase in SRPK1 pre-mRNA level at 10 to 30 uM after 24 hrs by RT-PCR method relative to control; format: cell-based; how it was run: as §2
HeLa [11] = assay: Modulation of constitutive splicing of rat insulin exons 1 to 3 pre-mRNA expressed in human HeLa cells assessed as retention of introns up to 20 uM after 24 hrs by ethidium bromide staining based agarose gel electrophoresis method; format: cell-based; how it was run: as §1
Rattus norvegicus = organism: Rattus norvegicus; assay: Modulation of constitutive splicing of rat insulin exons 1 to 3 pre-mRNA expressed in human T98G cells assessed as retention of introns up to 20 uM after 24 hrs by ethidium bromide staining based agarose gel electrophoresis method; format: cell-based
HeLa [12] = assay: Modulation of SRPK1 pre-mRNA splicing in human HeLa cells assessed as increase in SRPK1 protein level at 10 to 30 uM after 24 hrs by Western blot method relative to control; format: cell-based; how it was run: as §4
T98G = assay: Cytotoxicity against human T98G cells assessed as cell viability at 30 uM after 48 hrs by MTT assay relative to control; format: functional; conditions: read-out: Activity; how it was run: as §3
A549 [13] = assay: Cytotoxicity against human A549 cells assessed as cell viability at 30 uM after 48 hrs by MTT assay relative to control; format: functional; conditions: A549, 48 h, read-out: Activity; how it was run: as §3
HeLa (Homo sapiens) = assay: Modulation of alternative splicing of SRp20 exons […] pre-mRNA (unknown origin) expressed in human HeLa cells assessed as inclusion of exon-4 up to 20 uM after 24 hrs by ethidium bromide staining based agarose gel electrophoresis method
Homo sapiens [14] = organism: Homo sapiens; assay: Modulation of SRPK1 pre-mRNA splicing in human T98G cells assessed as increase in SRPK1 protein level at 10 to 30 uM after 24 hrs by Western blot method relative to control; format: cell-based; how it was run: as §4
A549 [15] = assay: Modulation of constitutive splicing of rat insulin exons 1 to 3 pre-mRNA expressed in human A549 cells assessed as retention of introns up to 20 uM after 24 hrs by ethidium bromide staining based agarose gel electrophoresis method; format: cell-based
[16] = Modulation of alternative splicing of SRp20 exons […] pre-mRNA (unknown origin) expressed in human T98G cells assessed as inclusion of exon-4 up to 20 uM after 24 hrs by ethidium bromide staining based agarose gel electrophoresis method; format: cell-based

Sequence of SRSF protein kinase 1 (Homo sapiens) (Q96SB4 whole entry, the tested form may be a part): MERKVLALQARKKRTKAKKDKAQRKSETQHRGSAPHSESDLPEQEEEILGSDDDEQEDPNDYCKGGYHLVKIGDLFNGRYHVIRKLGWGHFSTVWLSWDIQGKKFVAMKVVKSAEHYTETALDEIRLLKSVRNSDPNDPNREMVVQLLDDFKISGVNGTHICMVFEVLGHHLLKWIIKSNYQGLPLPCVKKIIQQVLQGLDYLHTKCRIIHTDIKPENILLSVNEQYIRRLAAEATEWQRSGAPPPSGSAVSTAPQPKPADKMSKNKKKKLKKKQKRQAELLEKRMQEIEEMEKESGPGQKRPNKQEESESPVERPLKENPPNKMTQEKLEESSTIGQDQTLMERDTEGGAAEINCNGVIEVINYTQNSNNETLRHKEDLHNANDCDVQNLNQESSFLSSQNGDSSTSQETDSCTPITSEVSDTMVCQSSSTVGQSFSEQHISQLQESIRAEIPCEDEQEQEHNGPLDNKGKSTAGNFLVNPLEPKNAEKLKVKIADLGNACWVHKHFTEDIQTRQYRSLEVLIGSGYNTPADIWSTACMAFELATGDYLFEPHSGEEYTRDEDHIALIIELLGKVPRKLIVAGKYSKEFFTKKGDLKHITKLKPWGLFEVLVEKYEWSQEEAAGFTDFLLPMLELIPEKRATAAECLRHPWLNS

## COC(=O)c1[nH]c(C(=O)OC)c(-c2c[nH]c3ccc(Cl)cc23)c1-c1c[nH]c2ccc(Cl)cc12 [LYNAMICIN D]
HeLa [1]
  Activity: inactive
HeLa [2]
  Activity: Active
HeLa [3]
  fold change (FC): 3
HeLa [4]
  Activity: Active
HeLa [5]
  Activity: Active
HeLa [6]
  viability at 30 µM: 82%
[7]
  inhibition: inactive
A549 [8]
  Activity: Active
A549 [9]
  Activity: Active
Homo sapiens [10]
  Activity: Active
HeLa [11]
  Activity: Active
Rattus norvegicus
  Activity: Active
HeLa [12]
  fold change (FC): 1.9
T98G
  viability at 30 µM: 91%
A549 [13]
  viability at 30 µM: 88%
HeLa (Homo sapiens)
  Activity: Active
Homo sapiens [14]
  Activity: Active
A549 [15]
  Activity: Active
[16]
  Activity: Active
